Data as given in ChEMBL document CHEMBL4382247, “A novel series of napabucasin derivatives as orally active inhibitors of signal transducer and activator of transcription 3 (STAT3)” (Eur J Med Chem, 2019).
pIC50: −log10 of the molar value. ≈ marks a conversion by molar mass, not a printed value.

Experiments:
HT-29 = experiment: Antiproliferative activity against human HT-29 cells after 72 hrs by MTT assay; assay type: functional, cell-based; details: HT-29, 72 h
In short: (§1)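 Cells seeded at 5 × 10^3 per well and cultured 24 h before compound addition at varied concentrations, then grown a further 72 h; 0.5% DMSO as solvent control. MTT (5mg/ml solution) added for 4 h, formazan dissolved in DMSO, absorbance read at 570nm. Each treatment in triplicate; Mean ± SD.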

U-251 = experiment: Antiproliferative activity against human U251 cells after 72 hrs by MTT assay; assay type: functional, cell-based; details: U-251, 72 h; in short: as §1
PC-3 = experiment: Antiproliferative activity against human PC3 cells after 72 hrs by MTT assay; assay type: functional, cell-based; details: PC-3, 72 h; in short: as §1
HepG2 = experiment: Antiproliferative activity against human HepG2 cells after 72 hrs by MTT assay; assay type: functional, cell-based; details: HepG2, 72 h; in short: as §1
CT26 = experiment: Antiproliferative activity against mouse CT26 cells after 72 hrs by MTT assay; assay type: functional, cell-based; details: CT26, 72 h; in short: as §1
[1] = Aqueous solubility of the compound in water at 2 mg after 24 hrs by HPLC analysis; assay type: physicochemical
In short: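 Aqueous solubility measured by HPLC against calibration standards at 15–125 µg/mL. Values are the mean of at least three determinations ± SD.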

SMILES	pIC50 (HT-29)	pIC50 (U-251)	pIC50 (PC-3)	pIC50 (HepG2)	pIC50 (CT26)	solubility at 24 h [1] [µM]
COc1ccc(CCNC(=O)c2cc3c(o2)C(=O)c2ccccc2C3=O)cc1	< 5.00	5.20	< 5.00	< 5.00	–	–
O=C(/C=C/c1cccs1)c1cc2c(o1)C(=O)c1ccccc1C2=O	5.82	5.66	< 5.00	< 5.00	< 5.00	–
COc1ccc(C2CCN(C(=O)c3cc4c(o3)C(=O)c3ccccc3C4=O)CC2)cc1	< 5.00	< 5.00	5.02	< 5.00	–	–
O=C(NCCc1ccccc1)c1cc2c(o1)C(=O)c1ccccc1C2=O	< 5.00	< 5.00	< 5.00	< 5.00	–	–
O=C(/C=C/c1ccc(-c2ccccc2)cc1)c1cc2c(o1)C(=O)c1ccccc1C2=O	< 5.00	< 5.00	< 5.00	< 5.00	< 5.00	–
O=C1c2ccccc2C(=O)c2oc(C(=O)N3CCC(c4cccc(Cl)c4)CC3)cc21	< 5.00	< 5.00	< 5.00	< 5.00	–	–
Cn1cccc1/C=C/C(=O)c1cc2c(o1)C(=O)c1ccccc1C2=O	6.06	5.82	< 5.00	< 5.00	5.61	–
CCN1CCN(C(=O)c2cc3c(o2)C(=O)c2ccccc2C3=O)CC1	6.68	6.06	5.69	< 5.00	6.23	241 (≈ 81.5 µg/mL)
O=C(NCCN1CCOCC1)c1cc2c(o1)C(=O)c1ccccc1C2=O	6.43	5.79	5.14	< 5.00	7.30	< 70.6
COC(=O)CC1CCN(C(=O)c2cc3c(o2)C(=O)c2ccccc2C3=O)CC1	< 5.00	5.23	< 5.00	5.02	–	–
O=C(NC1CCCCC1)c1cc2c(o1)C(=O)c1ccccc1C2=O	< 5.00	5.52	< 5.00	< 5.00	–	–
O=C1c2ccccc2C(=O)c2oc(C(=O)N3CCOCC3)cc21	6.07	5.66	5.16	5.14	6.24	162 (≈ 50.5 µg/mL)
CN1CCN(C(=O)c2cc3c(o2)C(=O)c2ccccc2C3=O)CC1	6.41	5.86	5.34	5.28	6.59	337 (≈ 109 µg/mL)
O=C(NCCN1CCCC1)c1cc2c(o1)C(=O)c1ccccc1C2=O	6.52	6.05	5.35	5.76	6.70	–
CC(=O)c1cc2c(o1)C(=O)c1ccccc1C2=O [NAPABUCASIN]	5.80	5.59	5.28	5.18	5.60	< 62.5
O=C1c2ccccc2C(=O)c2oc(C(=O)N3CCN(c4cccc(C(F)(F)F)c4)CC3)cc21	< 5.00	< 5.00	< 5.00	< 5.00	–	–
O=C1c2ccccc2C(=O)c2oc(C(=O)N3CCCC3)cc21	5.97	5.66	5.02	< 5.00	6.24	–
O=C1CCN(C(=O)c2cc3c(o2)C(=O)c2ccccc2C3=O)CC1	5.95	6.24	< 5.00	5.60	6.21	118 (≈ 38.1 µg/mL)
O=C(NC12CC3CC(CC(C3)C1)C2)c1cc2c(o1)C(=O)c1ccccc1C2=O	< 5.00	< 5.00	< 5.00	< 5.00	–	–
O=C(/C=C/c1ccccc1)c1cc2c(o1)C(=O)c1ccccc1C2=O	< 5.00	< 5.00	< 5.00	< 5.00	< 5.00	–
O=C1c2ccccc2C(=O)c2oc(C(=O)N3CCCCC3)cc21	5.80	5.67	< 5.00	< 5.00	6.02	–
O=C(NCCc1ccc(Cl)cc1)c1cc2c(o1)C(=O)c1ccccc1C2=O	< 5.00	5.47	< 5.00	< 5.00	–	–
CC1(C)CCC(NC(=O)c2cc3c(o2)C(=O)c2ccccc2C3=O)CC1	< 5.00	5.58	< 5.00	4.95	–	–
O=C1c2ccccc2C(=O)c2oc(C(=O)N3CCSCC3)cc21	5.78	5.51	5.23	5.02	5.87	< 76.5
O=C1c2ccccc2C(=O)c2oc(C(=O)N3CCC(c4ccc(F)cc4)CC3)cc21	< 5.00	< 5.00	< 5.00	< 5.00	–	–
